Converted amounts (≈) assume the structure as drawn.
Key:
Alternaria solani = test: Antifungal activity against Alternaria solani at 28 degC after 48 hr microbroth dilution method; type: functional
Method in brief: (§1)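 Plant-pathogenic fungi isolated from infected plant organs. Fungi grown 18 h in PD medium at 28 ± 0.5 °C and 150 rpm, then diluted to about 1 × 10^6 CFU in PD medium. Compounds at 2 mg/mL DMSO stock, serially diluted in triplicate in PD medium in 96-well plates before the fungal suspension was added. DMSO served as negative control. After 48 h at 28 ± 0.5 °C, MIC taken as the lowest concentration with no visible growth.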

Fusarium solani = test: Antifungal activity against Fusarium solani at 28 degC after 48 hr microbroth dilution method; type: functional; method in brief: as §1
[1] = test system: Colletotrichum gloeosporioides; test: Antifungal activity against Colletotrichum gloeosporioides at 28 degC after 48 hr microbroth dilution method; type: functional; method in brief: as §1
[2] = test system: Fusarium oxysporum f. sp. vasinfectum; test: Antifungal activity against Fusarium oxysporum f. sp. vasinfectum at 28 degC after 48 hr microbroth dilution method; type: functional; method in brief: as §1
Fusarium graminearum = test: Antifungal activity against Fusarium graminearum at 28 degC after 48 hr microbroth dilution method; type: functional
Method in brief: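 Microbroth dilution in PD medium. Fungi were grown 18 h at 28 ± 0.5 °C and 150 rpm, then diluted to about 1 × 10^6 CFU. Compounds (2 mg/mL DMSO stock) were serially diluted in triplicate and fungal suspension added. Incubated 48 h at 28 ± 0.5 °C. MIC was the lowest concentration with no visible growth. Controls: DMSO, carbendazim, hymexazol.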

Alternaria alternata = test: Antifungal activity against Alternaria alternata at 28 degC after 48 hr microbroth dilution method; type: functional; method in brief: as §1
Botrytis cinerea = test: Antifungal activity against Botryotinia fuckeliana at 28 degC after 48 hr microbroth dilution method; type: functional; method in brief: as §1
[3] = Toxicity in Artemia salina (brine shrimp) […]; type: organism-based; settings: in vivo
[4] = test system: Fusarium oxysporum f. sp. niveum; test: Antifungal activity against Fusarium oxysporum f. sp. niveum at 28 degC after 48 hr microbroth dilution method; type: functional; method in brief: as §1
Mythimna separata = test: Antifeedant activity against Mythimna separata (Oriental armyworm) larvae assessed as antifeedant index by area of the leaf consumed; type: functional; design: concentration or dose not given beside the values
Method in brief: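 Positive control prepared at 10 mg/mL in acetone; leaves treated with acetone alone served as control. Ten treated leaves and 10 larvae per Petri dish lined with moistened filter paper. Held at 25 ± 2 °C, 12L:12D, 65−80% rh. Leaf area consumed recorded after 48 h. AFI = (C − T)/C × 100%, from control and treated areas consumed. Three repetitions.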

SMILES | MIC (Alternaria solani) | MIC (Fusarium solani) | MIC [1] | MIC [2] | MIC (Fusarium graminearum) | MIC (Alternaria alternata) | MIC (Botrytis cinerea) | LC50 [3] | MIC [4] | AFI (Mythimna separata)
COc1ccc2c3c([nH]c2c1)[C@H](C=C(C)C)N1C(=O)[C@@H]2CCCN2C(=O)[C@@]1(O)[C@H]3OC [CYCLOTRYPROSTATIN B] | 12.5 µg/mL (≈ 29.4 µM) | 25 µg/mL (≈ 58.8 µM) | 12.5 µg/mL (≈ 29.4 µM) | 25 µg/mL (≈ 58.8 µM) | 12.5 µg/mL (≈ 29.4 µM) | 12.5 µg/mL (≈ 29.4 µM) | 12.5 µg/mL (≈ 29.4 µM) | 37.9 µg/mL (≈ 89.1 µM) | 12.5 µg/mL (≈ 29.4 µM) | 
C[C@@H]1NC(=O)CNC1=O |  |  |  |  |  |  |  | > 100 µg/mL |  | 
Cc1cc(O)no1 [HYMEXAZOL] | 12.5 µg/mL (≈ 126 µM) | 50 µg/mL (≈ 505 µM) | 12.5 µg/mL (≈ 126 µM) | 25 µg/mL (≈ 252 µM) | 12.5 µg/mL (≈ 126 µM) | 12.5 µg/mL (≈ 126 µM) | 12.5 µg/mL (≈ 126 µM) |  | 12.5 µg/mL (≈ 126 µM) | 
COc1ccc2c3c([nH]c2c1)[C@H](CC(C)(C)O)N1C(=O)[C@@H]2CCCN2C(=O)[C@@]1(O)[C@H]3OC | 6.25 µg/mL (≈ 14.1 µM) | 25 µg/mL (≈ 56.4 µM) | 6.25 µg/mL (≈ 14.1 µM) | 25 µg/mL (≈ 56.4 µM) | 6.25 µg/mL (≈ 14.1 µM) | 6.25 µg/mL (≈ 14.1 µM) | 6.25 µg/mL (≈ 14.1 µM) | 60.7 µg/mL (≈ 137 µM) | 12.5 µg/mL (≈ 28.2 µM) | 
C[C@H]1NC(=O)[C@@H](Cc2c[nH]c3ccccc23)n2c1nc1ccccc1c2=O [FUMIQUINAZOLINE G] | 25 µg/mL (≈ 69.8 µM) | 50 µg/mL (≈ 140 µM) | 12.5 µg/mL (≈ 34.9 µM) | 50 µg/mL (≈ 140 µM) | 12.5 µg/mL (≈ 34.9 µM) | 12.5 µg/mL (≈ 34.9 µM) | 12.5 µg/mL (≈ 34.9 µM) | 78.8 µg/mL (≈ 220 µM) | 50 µg/mL (≈ 140 µM) | 
C[C@@H]1N[C@H]2N(C1=O)c1ccccc1[C@@]2(O)C[C@@H]1C(=O)N[C@@H](C)c2nc3ccccc3c(=O)n21 [FUMIQUINAZOLINE A] | 12.5 µg/mL (≈ 28.1 µM) | 50 µg/mL (≈ 112 µM) | 12.5 µg/mL (≈ 28.1 µM) | 50 µg/mL (≈ 112 µM) | 12.5 µg/mL (≈ 28.1 µM) | 12.5 µg/mL (≈ 28.1 µM) | 12.5 µg/mL (≈ 28.1 µM) | 39.7 µg/mL (≈ 89.1 µM) | 25 µg/mL (≈ 56.1 µM) | 45%
COc1ccc2c(C[C@@H]3NC(=O)[C@@H]4CCCN4C3=O)c(CC=C(C)C)[nH]c2c1 [TRYPROSTATIN A] |  |  |  |  |  |  |  | 44.8 µg/mL (≈ 117 µM) |  | 
C[C@@H]1NC(=O)[C@@H](Cc2c[nH]c3ccccc23)n2c1nc1ccccc1c2=O [FUMIQUINAZOLINE F] | 25 µg/mL (≈ 69.8 µM) | 50 µg/mL (≈ 140 µM) | 12.5 µg/mL (≈ 34.9 µM) | 50 µg/mL (≈ 140 µM) | 12.5 µg/mL (≈ 34.9 µM) | 12.5 µg/mL (≈ 34.9 µM) | 12.5 µg/mL (≈ 34.9 µM) | 55.3 µg/mL (≈ 154 µM) | 25 µg/mL (≈ 69.8 µM) | 30%
O=C1N[C@@H](Cc2ccccc2)C(=O)N2C[C@H](O)C[C@H]12 |  |  |  |  |  |  |  | > 100 µg/mL |  | 
O=C1N[C@@H](Cc2c[nH]c3ccccc23)C(=O)N2CCC[C@@H]12 [BREVIANAMIDE F] |  |  |  |  |  |  |  | 83.7 µg/mL (≈ 295 µM) |  | 
C[C@@H]1NC(=O)[C@@H]2CCCN2C1=O |  |  |  |  |  |  |  | > 100 µg/mL |  | 
C[C@@H]1N[C@H]2N(C1=O)c1ccccc1[C@@]2(O)C[C@@H]1C(=O)N[C@](C)(O)c2nc3ccccc3c(=O)n21 [3-HYDROXYFUMIQUINAZOLINE A] | 12.5 µg/mL (≈ 27.1 µM) | 100 µg/mL (≈ 217 µM) | 12.5 µg/mL (≈ 27.1 µM) | 50 µg/mL (≈ 108 µM) | 12.5 µg/mL (≈ 27.1 µM) | 12.5 µg/mL (≈ 27.1 µM) | 12.5 µg/mL (≈ 27.1 µM) | 80.8 µg/mL (≈ 175 µM) | 50 µg/mL (≈ 108 µM) | 7.5%
COc1ccc2c3c([nH]c2c1)[C@H](C=C(C)C)N1C(=O)[C@@H]2CCCN2C(=O)[C@@H]1C3 [FUMITREMORGIN] | 25 µg/mL (≈ 65.9 µM) | 50 µg/mL (≈ 132 µM) | 12.5 µg/mL (≈ 32.9 µM) | 50 µg/mL (≈ 132 µM) | 12.5 µg/mL (≈ 32.9 µM) | 12.5 µg/mL (≈ 32.9 µM) | 12.5 µg/mL (≈ 32.9 µM) | 40.5 µg/mL (≈ 107 µM) | 25 µg/mL (≈ 65.9 µM) | 15%
O=C1CCC(O)c2cccc(O)c21 (stereo not given) [4,8-DIHYDROXY-1-TETRALONE] | 12.5 µg/mL (≈ 70.2 µM) | 50 µg/mL (≈ 281 µM) | 12.5 µg/mL (≈ 70.2 µM) | 50 µg/mL (≈ 281 µM) | 12.5 µg/mL (≈ 70.2 µM) | 12.5 µg/mL (≈ 70.2 µM) | 12.5 µg/mL (≈ 70.2 µM) | 52.7 µg/mL (≈ 296 µM) | 25 µg/mL (≈ 140 µM) | 
O=C1N[C@@H](CO)C(=O)N2CCC[C@@H]12 |  |  |  |  |  |  |  | > 100 µg/mL |  | 
C[C@@H]1CN(C)[C@@H]2Cc3c[nH]c4cccc(c34)[C@H]2[C@H]1O [FUMIGACLAVINE B] |  |  |  |  |  |  |  | > 100 µg/mL |  | 
CC/C=C\[C@H](O)[C@H](O)C1=C(C)C(=O)[C@]2(O1)C(=O)N[C@@](OC)(C(=O)c1ccccc1)[C@@H]2O [PSEUROTIN A] |  |  |  |  |  |  |  | > 100 µg/mL |  | 
COc1ccc2c3c([nH]c2c1)[C@H](CC(C)(C)O)N1C(=O)[C@@H]2CCCN2C(=O)[C@@]1(O)[C@H]3O | 25 µg/mL (≈ 58.2 µM) | 50 µg/mL (≈ 116 µM) | 25 µg/mL (≈ 58.2 µM) | 50 µg/mL (≈ 116 µM) | 25 µg/mL (≈ 58.2 µM) | 25 µg/mL (≈ 58.2 µM) | 25 µg/mL (≈ 58.2 µM) | 73.2 µg/mL (≈ 170 µM) | 25 µg/mL (≈ 58.2 µM) | 

SMILES | MIC (Alternaria solani) | MIC (Fusarium solani) | MIC [1] | MIC [2] | MIC (Fusarium graminearum) | MIC (Alternaria alternata) | MIC (Botrytis cinerea) | LC50 [3] | MIC [4] | AFI (Mythimna separata)
O=C1C[C@@H](O)[C@@H](O)c2cccc(O)c21 (relative stereo) |  |  |  |  |  |  |  | > 100 µg/mL |  | 
O=C1C[C@@H](O)[C@H](O)c2cccc(O)c21 (relative stereo) |  |  |  |  |  |  |  | > 100 µg/mL |  | 
CC(=O)O[C@@H]1C[C@H](O)[C@@]23CO[C@@H](O)[C@]1(C)[C@@H]2C[C@@H](O)[C@]1(C)[C@@H]3C(=O)[C@H](OC(C)=O)[C@@]2(C)[C@H](c3ccoc3)C[C@H]3O[C@]321 [TOOSENDANIN] |  |  |  |  |  |  |  | < 1 µg/mL |  | 97.5%
O=C1N[C@@H](CO)C(=O)N2C[C@H](O)C[C@@H]12 |  |  |  |  |  |  |  | > 100 µg/mL |  | 
C[C@@H]1C(=O)N2c3ccccc3[C@@]3(O)C[C@H](n4cnc5ccccc5c4=O)C(=O)N1[C@H]23 [TRYPTOQUIVALINE O] | 12.5 µg/mL (≈ 31.1 µM) | > 100 µg/mL | 100 µg/mL (≈ 249 µM) | > 100 µg/mL | 50 µg/mL (≈ 124 µM) | 25 µg/mL (≈ 62.1 µM) | 25 µg/mL (≈ 62.1 µM) | 72.8 µg/mL (≈ 181 µM) | > 100 µg/mL | 
CC/C=C/[C@H](O)[C@H](O)C1=C(C)C(=O)[C@]2(O1)C(=O)N[C@@](OC)(C(=O)c1ccccc1)[C@H]2O [PSEUROTIN A1] |  |  |  |  |  |  |  | > 100 µg/mL |  | 
O=c1cc[nH]c(=O)[nH]1 [URACIL] |  |  |  |  |  |  |  | > 100 µg/mL |  | 
C[C@@H]1NC(=O)[C@@H]2C[C@@H](O)CN2C1=O |  |  |  |  |  |  |  | 66.1 µg/mL (≈ 359 µM) |  | 
COC(=O)Nc1nc2ccccc2[nH]1 [CARBENDAZIM] | 12.5 µg/mL (≈ 65.4 µM) | 25 µg/mL (≈ 131 µM) | 6.25 µg/mL (≈ 32.7 µM) | 25 µg/mL (≈ 131 µM) | 6.25 µg/mL (≈ 32.7 µM) | 6.25 µg/mL (≈ 32.7 µM) | 12.5 µg/mL (≈ 65.4 µM) |  | 12.5 µg/mL (≈ 65.4 µM) | 
O=C1[C@@H]2C[C@@H](O)CN2C(=O)[C@@H]2CCCN12 |  |  |  |  |  |  |  | > 100 µg/mL |  | 
O=C1CNC(=O)[C@H](Cc2ccccc2)N1 |  |  |  |  |  |  |  | > 100 µg/mL |  | 
O=C1NCC(=O)N2CCC[C@@H]12 [CYCLO(PROLYLGLYCYL)] |  |  |  |  |  |  |  | > 100 µg/mL |  | 
COc1ccc2c(c1)N[C@@]1(C2=O)[C@H](C=C(C)C)N2C(=O)[C@@H]3CCCN3C(=O)[C@]2(O)[C@H]1O |  |  |  |  |  |  |  | > 100 µg/mL |  | 5%
CC(C)C[C@@H]1NC(=O)[C@@H]2CC(O)CN2C1=O (stereo not given in full) |  |  |  |  |  |  |  | > 100 µg/mL |  | 
C[C@@H]1NC(=O)[C@H]2CCCN2C1=O |  |  |  |  |  |  |  | > 100 µg/mL |  | 
COc1ccc2c(c1)NC(=O)[C@@]21C=C2C(=O)N3CCC[C@H]3C(=O)N2[C@H]1C=C(C)C [SPIROTRYPROSTATIN B] |  |  |  |  |  |  |  | > 100 µg/mL |  | 
CC(C)=CCc1cccc2c(C[C@@H]3NC(=O)[C@H](C)NC3=O)c[nH]c12 [TEREZINE D] |  |  |  |  |  |  |  | > 100 µg/mL |  | 

From ChEMBL document CHEMBL3045178, “Metabolites from Aspergillus fumigatus, an endophytic fungus associated with Melia azedarach, and their antifungal, antifeedant, and toxic activities” (J Agric Food Chem, 2012)
